High-throughput results deposited in PubChem BioAssay by Sanford-Burnham Center for Chemical Genomics.
The list is not random: actives were taken first. Their share in the collection is about 2.3%.
SUMO1 PPI mod: modulators of human SUMO1-mediated protein-protein interactions; P63165; SUMO1 binding to a labelled peptide, TR-FRET, 1 h; inhibition, % at 20 µM; hit rate 0.33% among 360,000; AID 602429; in the data active means inhibition above about 37%
CSN inh: blocks human CSN-mediated cullin deneddylation; Purified CSN, SCF-Nedd8-OG deneddylation, fluorescence polarization; inhibition, % at 12.5 µM; hit rate 0.38% among 360,000;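 active means pattern-corrected inhibition above about 35%, with an unprinted fluorescence ratio check between 0.5 and 1.5, limit read from the data, passing the limit was not always enough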;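 further: 0% = enzyme with substrate and 100% = substrate without enzyme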
Target sequence (Q92905 whole entry, looked up, one chain of several): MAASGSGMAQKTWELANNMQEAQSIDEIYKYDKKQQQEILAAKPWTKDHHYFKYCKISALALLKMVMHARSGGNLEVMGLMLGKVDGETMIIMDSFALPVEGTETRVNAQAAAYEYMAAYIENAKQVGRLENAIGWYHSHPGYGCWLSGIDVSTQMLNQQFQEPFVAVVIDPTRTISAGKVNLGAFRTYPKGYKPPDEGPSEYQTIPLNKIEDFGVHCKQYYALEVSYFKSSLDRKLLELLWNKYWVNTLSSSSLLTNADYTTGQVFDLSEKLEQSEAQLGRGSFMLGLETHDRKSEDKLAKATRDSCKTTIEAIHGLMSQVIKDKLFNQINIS
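Detection – fluorescence polarization · System – HEK293T-derived human Csn5 enzyme · Controls – substrate-only high control, full reaction low control · Timing – 90 min, room temperature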
DNMT1 inh: DNMT1 (human) enzyme inhibition. hit rate 0.83% among 360,000. P26358. inhibition (reported as % activation of signal), % at 10 µM. DNMT1 molecular beacon, Hinp1I cleavage, fluorescence; in the data active means inhibition above about 50%
Rpn11 block: Rpn11 (human) deubiquitinase inhibition | human 26S proteasome, Ub4-pepOG fluorescence polarization; 20S core pre-blocked with epoxomicin | inhibition, % at 20 µM | hit rate 0.59% among 360,000 | AID 588493;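 active means inhibition at 20 µM, scaled to each plate's controls, above about 33%, limit read from the data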
Target sequence (O00487 whole entry, looked up): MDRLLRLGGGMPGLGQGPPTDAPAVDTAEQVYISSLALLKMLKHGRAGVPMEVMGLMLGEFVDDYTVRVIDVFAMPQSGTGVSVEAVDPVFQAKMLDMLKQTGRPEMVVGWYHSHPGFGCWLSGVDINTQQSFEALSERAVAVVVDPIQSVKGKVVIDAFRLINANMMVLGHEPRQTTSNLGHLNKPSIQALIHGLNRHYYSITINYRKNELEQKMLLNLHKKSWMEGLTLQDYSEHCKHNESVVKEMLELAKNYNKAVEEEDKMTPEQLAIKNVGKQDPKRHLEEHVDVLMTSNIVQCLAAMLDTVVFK
SKN-1 block: inhibitors of C. elegans SKN-1; C. elegans VP596 Pgst-4::GFP/RFP ratio, acrylamide-induced, 24 h; inhibition, % at 21.8 µM; hit rate 0.49% among 360,000; AID 624304;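 active means interference check ratio from 0.5 to 1.5 plus GFP to RFP signal ratio inhibition reaching or exceeding a fixed threshold, cut at about 30% in these data, passing the limit was not always enough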
MT1-MMP act inh: inhibitors of human MT1-MMP activation; P50281; HT1080 RFP-PRO-GFP cells, GFP/RFP ratio fluorescence, overnight; percent of plate control window, DMSO zero; GFP/RFP ratio change, % at 20 µM; hit rate 0.061% among 360,000;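 active means GFP/RFP ratio change of at least 30% with cell ATP level not reduced by more than half and red fluorescence within 50% of control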
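Compound: 20 µM single dose, 1% DMSO / System: HT1080 RFP-PRO-GFP cells / Controls: DMSO and RFP-L50D-GFP cell wells / Read-out basis: GFP/RFP fluorescence ratio / Schedule: overnight compound exposure at 37 °C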
DNMT1 interf DR: shows spectral interference in the DNMT1 beacon assay. shares compounds with DNMT1 inh. molecular beacon fluorescence, spectral interference counter-screen. IC50, µM. 200 tested, under 10 active. AID 602382; call rule not given here
DNMT1 confirm: DNMT1 inhibition confirmation, single concentration; shares compounds with DNMT1 inh; DNMT1 molecular beacon HinP1I cleavage, fluorescence; inhibition, % at 10 µM; hit rate 8% among 2,300;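 active means average inhibition of at least 30% in the single-concentration confirmation test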
DNMT1 interf: shows spectral interference in the DNMT1 beacon assay | shares compounds with DNMT1 inh | DNMT1 molecular beacon spectral interference counterscreen, fluorescence 485/520 | activation (fluorescence interference), % at 10 µM | hit rate 1% among 2,300 | AID 602387;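 active means activation of at least 30% at 10 µM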;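 further: DNMT1 catalytic domain with a HinP1I cleavage step and a FAM/dabcyl DNA beacon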
Active calls of the source: *.

Screening COc1ccc(/C=C(\C#N)c2nc3ccc(C)cc3[nH]2)cc1Oc1ccc(C(F)(F)F)cc1[N+](=O)[O-] returned SUMO1 PPI mod -3, CSN inh -3, DNMT1 inh 52*, Rpn11 block 13, SKN-1 block -4, MT1-MMP act inh -12, DNMT1 confirm 5 and DNMT1 interf -5.
Screening CC1(OC(=O)C2CCCC2)C(=O)C=C2C=C(c3ccsc3)N(Cc3ccco3)C=C2C1=O (stereo not drawn) returned SUMO1 PPI mod -3, CSN inh 22, DNMT1 inh 62*, Rpn11 block -8, SKN-1 block 8, MT1-MMP act inh -5, DNMT1 confirm -1 and DNMT1 interf -1.
`Cc1ccc(C)c(SCC(=O)OCC(=O)c2ccco2)c1` gave SUMO1 PPI mod 3, CSN inh 18, DNMT1 inh 81*, Rpn11 block -21, SKN-1 block 7, MT1-MMP act inh 3, DNMT1 confirm 3 and DNMT1 interf 2.
CC(CS(=O)(=O)c1ccc2c(c1)NC(=O)CS2)C(=O)NCc1ccccc1Cl (stereo not drawn) was read as SUMO1 PPI mod 90*, CSN inh 20, DNMT1 inh 93*, Rpn11 block 27, SKN-1 block 3, MT1-MMP act inh -7, DNMT1 confirm 17 and DNMT1 interf 4.
Screening COc1ccc(/C=N/NC(=O)c2ccc(NC(C)=O)cc2)cc1COc1ccc(F)cc1F returned SUMO1 PPI mod 14, CSN inh 17, DNMT1 inh 77*, Rpn11 block 5, SKN-1 block 5, MT1-MMP act inh -2, DNMT1 confirm -2 and DNMT1 interf -6.
`CCOC(=O)C1=CCC(c2cc3ccc(OC)cc3n2C(=O)OC(C)(C)C)NC1` (stereo not drawn) gave SUMO1 PPI mod -5, CSN inh -6, SKN-1 block 4 and MT1-MMP act inh 6.
Nc1c(C(=O)NCc2ccccc2)nnn1Cc1ccc(F)cc1 was read as SUMO1 PPI mod 4, CSN inh 5, DNMT1 inh 50*, Rpn11 block 25, SKN-1 block 5, MT1-MMP act inh 3, DNMT1 confirm 4 and DNMT1 interf 6.
COc1ccc(C(=O)N/C(=C\c2ccc(Cl)cc2)C(=O)NCc2ccncc2)cc1 was read as SUMO1 PPI mod -2, CSN inh -2, DNMT1 inh 79*, Rpn11 block 16, SKN-1 block 12, MT1-MMP act inh -3, DNMT1 confirm 3 and DNMT1 interf 4.
`COc1ccc2cc3c(N)nn(C(=O)c4ccc(Cl)c([N+](=O)[O-])c4)c3nc2c1` gave SUMO1 PPI mod 0, CSN inh 104, DNMT1 inh 83*, SKN-1 block 4, MT1-MMP act inh -14, DNMT1 confirm 9 and DNMT1 interf -8.
Screening Cc1cc2nc(-c3nnnn3C3CCCCC3)c(=O)[nH]c2cc1C returned SUMO1 PPI mod -12, CSN inh -3, SKN-1 block 2 and MT1-MMP act inh 4.
Screening COc1ccc(N/N=C(\C#N)C(N)=O)cc1 returned SUMO1 PPI mod -8, CSN inh 1, DNMT1 inh -6, Rpn11 block 2, SKN-1 block -14 and MT1-MMP act inh 1.
NC(=S)N/N=C/c1ccc2ccccc2c1 was read as SUMO1 PPI mod -7, CSN inh -8, DNMT1 inh -2, Rpn11 block -1, SKN-1 block 8 and MT1-MMP act inh 6.
For O=C(Cc1cn2ccsc2n1)Nc1nc2c(s1)CN(Cc1ccccc1)CC2 the results were SUMO1 PPI mod 17, CSN inh -2, DNMT1 inh 56*, Rpn11 block 26, SKN-1 block -7, MT1-MMP act inh -8, DNMT1 confirm 0 and DNMT1 interf 3.
Screening COCCNc1nc2cc(-c3cccc(Cl)c3)sc2c(=O)n1C returned SUMO1 PPI mod -21, CSN inh 0, DNMT1 inh -4, Rpn11 block -2, SKN-1 block 2 and MT1-MMP act inh 2.
Screening CCc1nc2ccc(C(=O)N3CCN(c4ccccc4)CC3)cn2c1N(C)CCC(C)C returned SUMO1 PPI mod -1, CSN inh -2, DNMT1 inh -8, Rpn11 block 3, SKN-1 block 8 and MT1-MMP act inh -7.
Screening Cc1ccc(CSc2nc3ccccc3cc2C=O)cc1 returned SUMO1 PPI mod 15, CSN inh -3, DNMT1 inh 4, Rpn11 block 8, SKN-1 block 42* and MT1-MMP act inh 2.
For Cc1ccc(N=Cc2c(O)[nH]c3ccccc23)c([N+](=O)[O-])c1 the results were SUMO1 PPI mod -19, CSN inh -4, DNMT1 inh 59*, Rpn11 block 0, SKN-1 block -7, MT1-MMP act inh 21, DNMT1 confirm 2 and DNMT1 interf 2.
O=C(N/N=C/c1ccncc1)c1ccncc1 was read as SUMO1 PPI mod -3, CSN inh -2, DNMT1 inh -1, Rpn11 block 0, SKN-1 block 13 and MT1-MMP act inh -3.
Screening CCCCNC(=O)C1(C)CCCCN1C(=O)c1oc2ccccc2c1C (stereo not drawn) returned SUMO1 PPI mod -2, CSN inh -2, DNMT1 inh 6, Rpn11 block -2, SKN-1 block 23 and MT1-MMP act inh 0.
For O=C(Nc1ccc(N2CCCCC2)cc1)c1ccccc1 the results were SUMO1 PPI mod -6, CSN inh 2, DNMT1 inh -7, Rpn11 block 15, SKN-1 block 20 and MT1-MMP act inh 7.
C=CCn1c(COc2ccc(Cl)cc2)nnc1SCC(=O)c1c(N)n(C)c(=O)n(C)c1=O was read as SUMO1 PPI mod -2, CSN inh -7, DNMT1 inh 73*, Rpn11 block 4, SKN-1 block 1, MT1-MMP act inh -1, DNMT1 confirm 4 and DNMT1 interf 2.
